# High-throughput results from PubChem BioAssay.
# An excerpt weighted towards active compounds, which were near 2.3% of everything screened.
# TRPC6 activator – activators of mouse TRPC6 channel. 310,000 tested, 0.13% active. HEK293-TRPC6 membrane potential dye fluorescence; hits give high values. Q61143. B-score at 10 µM;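 active = B-score of the integrated fluorescence ratio above library mean plus 3 SD, and starting fluorescence ratio within library mean plus 5 SD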;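 also: higher score means more depolarization so channel activation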
# TRPC6 inhibitor – mouse TRPC6 channel inhibition; Q61143; HEK293-TRPC6, membrane potential dye, ACh-evoked depolarization; hits give low values; B-score at 10 µM; 310,000 tested, 1.1% active;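 active = B-score under library mean minus 3 SD, initial fluorescence not abnormally high, positive integrated signal ratio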;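 also: B-score derived from integrated fluorescence ratio over the kinetic read; more negative B-score means stronger inhibition of depolarization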
# TRPC4 agonist – opens the mouse TRPC4 cation channel | Q9QUQ5 | HEK293 TRPC4beta/mu-opioid, Fluo4 calcium fluorescence; hits give high values | AID 2237 | 310,000 tested, 0.49% active | B-score at 10 µM;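 active = B-score above 5 SD of library B-scores, and initial fluorescence ratio not above library mean plus 5 SD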;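 also: positive B-score marks a calcium rise read as TRPC4 activation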
# Target sequence (Q9QUQ5 whole entry, looked up): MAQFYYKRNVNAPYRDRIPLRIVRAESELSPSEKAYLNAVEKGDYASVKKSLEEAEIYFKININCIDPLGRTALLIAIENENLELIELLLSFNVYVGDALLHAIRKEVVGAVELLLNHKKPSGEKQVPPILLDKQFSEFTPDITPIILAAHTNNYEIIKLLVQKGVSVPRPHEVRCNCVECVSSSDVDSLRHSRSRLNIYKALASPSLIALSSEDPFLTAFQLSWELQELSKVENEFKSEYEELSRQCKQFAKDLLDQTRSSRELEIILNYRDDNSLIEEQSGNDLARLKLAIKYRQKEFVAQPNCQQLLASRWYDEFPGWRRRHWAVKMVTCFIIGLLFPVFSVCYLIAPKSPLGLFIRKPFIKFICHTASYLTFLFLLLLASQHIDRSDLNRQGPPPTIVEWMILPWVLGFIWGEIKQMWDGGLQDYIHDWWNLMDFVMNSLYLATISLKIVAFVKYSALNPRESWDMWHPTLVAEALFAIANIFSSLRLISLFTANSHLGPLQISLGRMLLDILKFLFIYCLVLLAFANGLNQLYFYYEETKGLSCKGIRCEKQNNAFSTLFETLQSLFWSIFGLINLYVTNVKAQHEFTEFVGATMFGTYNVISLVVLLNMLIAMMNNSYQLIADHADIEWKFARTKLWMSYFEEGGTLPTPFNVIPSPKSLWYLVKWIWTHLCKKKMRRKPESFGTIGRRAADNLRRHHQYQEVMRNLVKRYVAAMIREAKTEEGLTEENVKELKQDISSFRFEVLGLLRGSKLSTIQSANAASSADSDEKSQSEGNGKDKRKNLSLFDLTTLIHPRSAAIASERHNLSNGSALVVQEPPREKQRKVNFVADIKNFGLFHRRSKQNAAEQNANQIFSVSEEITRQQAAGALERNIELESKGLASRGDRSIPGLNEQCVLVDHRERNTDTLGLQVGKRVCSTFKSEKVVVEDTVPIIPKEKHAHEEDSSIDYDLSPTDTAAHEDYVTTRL
#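 Material: TRPC4beta and mu-opioid receptor HEK293 stable cells | Incubation: 45 min room-temperature Fluo4 loading, 110 s read | Detection: Kinetic Fluo4 calcium fluorescence | Measure: Integrated baseline-normalised fluorescence ratio, converted to per-well B score | Benchmarks: Low control buffer alone, high control maximal DAMGO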
# TRPC4 PAM – allosterically enhances the mouse TRPC4 cation channel; HEK293 TRPC4beta/mu-opioid, DAMGO EC20, Fluo-4 Ca2+ flux; hits give high values; B-score at 10 µM; 310,000 tested, 0.42% active; AID 2227;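 active = B-score of calcium response area above 5 SD of library B-scores, with initial fluorescence ratio within 5 SD of library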
# TRPC4 block – blocks the mouse TRPC4 cation channel. AID 2247. B-score at 10 µM. 300,000 tested, 0.39% active. HEK293 TRPC4beta/mu-opioid, DAMGO-evoked Fluo4 calcium flux; hits give low values. Q9QUQ5;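 active = B-score over 3 SD under the library average, no early fluorescence shift, positive overall ratio signal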
#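 Assay system: Stable TRPC4beta/mu-opioid receptor HEK293 cells | Reagent: DAMGO in two steps, submaximal then maximal | Compound dosing: Single concentration per test compound | Signal: Fluo4 Ca2+ flux fluorescence | Evaluation: Per-well B score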
# TRPC4 spec 2 – second selectivity test of TRPC6 inhibitors: effect on mouse TRPC4; 920 tested, 42% active; AID 2776; inhibition, % at 10 µM; HEK293 TRPC4/MOR, membrane potential dye fluorescence; channel activated by saturating DAMGO dose; shares compounds with TRPC6 inhibitor;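 active = compounds whose fluorescence signal differed from control wells by over 3 SD, either direction, in both duplicate plates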
# TRPC4 spec – tests whether TRPC6 inhibitors also affect mouse TRPC4; shares compounds with TRPC6 inhibitor; HEK293 TRPC4/mu-opioid, membrane potential fluorescence; activity change, negative = inhibition, % at 10 µM; 920 tested, 61% active; AID 2777;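 active = rise or fall in signal beyond 3 SD of buffer-only wells in both replicate plates, either sign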;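 also: integrated kinetic ratio of fluorescence range over baseline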
# HEK293 MPD ctr 2-1 – second check of TRPC6 inhibitor effects in parental HEK293 cells | shares compounds with TRPC6 inhibitor | signal change vs control, % at 10 µM | 920 tested, 31% active | parental HEK293 membrane potential dye fluorescence; maximal acetylcholine challenge after compound addition;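 active = membrane potential signal moving either way by over 3 SD of the maximum-effect control, in both duplicate plates, meaning non-specific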
# HEK293 MPD ctr-1 – checks TRPC6 inhibitor effects in parental HEK293 cells; AID 2780; shares compounds with TRPC6 inhibitor; 920 tested, 60% active; membrane potential signal change, % at 10 µM; parental HEK293 membrane potential dye fluorescence;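 active = membrane potential signal shifting up or down by more than 3 SD of buffer-only wells, on both duplicate plates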
# HEK293 MPD ctr-2 – counter-screen for TRPC6 modulators: effect in parental HEK293 cells. shares compounds with TRPC6 inhibitor. membrane potential dye fluorescence. membrane potential signal change, % at 10 µM. 2,400 tested, 51% active. AID 488924;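 active = membrane potential signal moves up or down beyond 5 SD from buffer-only wells, on both duplicate plates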
# HEK293 MPD ctr 2-2 – second check of TRPC6 modulator effects in parental HEK293 cells; shares compounds with TRPC6 inhibitor; membrane potential dye fluorescence; after compound, maximal acetylcholine stimulation; inhibition, % at 10 µM; 2,400 tested, 14% active;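 active = membrane potential signal drops by more than 5 SD from the mean control signal, in both duplicate plates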
# TRPC4 ctr mod – tests whether TRPC6 modulators also affect mouse TRPC4; percent change from control (negative = decrease, positive = increase), % at 10 µM; 2,400 tested, 69% active; shares compounds with TRPC6 inhibitor; HEK293 TRPC4/mu-opioid, membrane potential fluorescence;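 active = membrane potential signal moved up or down beyond 5 SD of buffer control wells, in both duplicate plates, actives on both sides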
# TRPC4/MOR inh 2 – second check of whether TRPC6 modulators also affect mouse TRPC4. shares compounds with TRPC6 inhibitor. HEK293 TRPC4/mu-opioid, membrane potential dye fluorescence; stimulated with maximal-effect DAMGO. inhibition, % at 10 µM. 2,400 tested, 55% active. AID 488928;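 active = drop in membrane potential signal beyond 5 SD of the control wells in both duplicate plates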;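 also: TRPC4 counter screen for TRPC6 hits run under conditions tuned for TRPC6 not TRPC4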
# TRPC6 block conf – confirmation of mouse TRPC6 inhibitors. shares compounds with TRPC6 inhibitor. HEK293-TRPC6, membrane potential dye, ACh-evoked depolarization. inhibition, % at 10 µM. 3,300 tested, 43% active. AID 488960;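 active = fluorescence ratio falls more than 5 SD below the full-stimulation control mean, in both duplicate runs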;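 also: integrated fluorescence ratio of peak minus minimum over baseline after agonist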
# TRPC6 act conf – mouse TRPC6 activator confirmation; shares compounds with TRPC6 inhibitor; HEK293-TRPC6 membrane potential dye fluorescence, FDSS; activation, % at 10 µM; 2,800 tested, 11% active;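 active = ratio signal rise beyond 5 SD above unstimulated control wells' mean, seen in both duplicate runs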
# Hits are given with their value; n = inactive; x = no result given.
SMILES,TRPC6 activator,TRPC6 inhibitor,TRPC4 agonist,TRPC4 PAM,TRPC4 block,HEK293 MPD ctr-2,HEK293 MPD ctr 2-2,TRPC4 ctr mod,TRPC4/MOR inh 2,TRPC6 block conf,TRPC6 act conf,others
O=C(N[C@H](Cc1cc(=O)[nH]c2ccccc12)C(=O)O)c1ccc(Cl)cc1,n,n,n,n,n,x,x,x,x,x,x,
CC(=O)N1c2ccc(S(=O)(=O)NCC3CCC(C(=O)Nc4cc(C)ccn4)CC3)cc2CC1C (stereo not given),n,n,n,n,n,x,x,x,x,x,x,
COc1cccc(OCc2cc(C(=O)NCCN3CCCCC3CO)no2)c1 (stereo not given),n,n,n,n,n,x,x,x,x,x,x,
O=C(c1ccco1)N1CCN(c2c([N+](=O)[O-])nn(-c3cccc(Cl)c3)[n+]2[O-])CC1,n,n,n,n,n,x,x,x,x,x,x,
CCOc1ccc(CN2CCNC(=O)C2CC(=O)NCCN2CCOC2=O)cc1 (stereo not given),n,n,n,n,n,x,x,x,x,x,x,
CN1CCN(S(=O)(=O)c2ccc(NC(=O)c3cccc(S(=O)(=O)N4CCCC4)c3)cc2)CC1,n,-5.5,n,n,n,n,n,n,n,n,n,
O=C(NCCNC(=O)c1ccccc1Br)c1cccnc1,n,n,n,n,n,x,x,x,x,x,x,
CSc1nc(C(=O)N2CCCC(C(=O)c3ccc(Cl)cc3)C2)cs1 (stereo not given),n,-5.9,n,n,n,138%,n,33%,n,n,x,
CCn1c(SCC(N)=O)nc2sc3c(c2c1=O)CCN(C)C3,n,-6,n,n,n,-203%,n,-36%,36%,44%,n,
COc1ccc(-c2csc(NC(=O)CCCc3nc4ccccc4c(=O)[nH]3)n2)cc1OC,n,-5.2,n,n,n,n,n,14%,n,n,x,
COc1ccc(S(=O)(=O)N2CCC(C(=O)NCc3ccncc3)CC2)cc1C,n,n,n,n,n,x,x,x,x,x,x,
COc1cc(-c2nc3ccccn3c2/N=C/c2cc(OC)c(O)cc2Cl)ccc1O,n,-5.8,n,n,n,n,n,-10%,34%,n,n,
Cc1cccc2c1Sc1ccc(Cl)cc1CC2N1CCNCC1 (stereo not given),n,-5.1,n,n,n,n,n,n,61%,43%,n,
CCN(CC)CCNC1=NCCn2c1cc1cc(OC)ccc12,n,-6.7,n,n,n,-146%,n,-28%,44%,n,n,
CC(=O)Nc1ccc(NC(=O)C2CCCN(S(=O)(=O)c3ccc(-n4cnnn4)cc3)C2)cc1 (stereo not given),n,-6.6,n,n,n,x,x,x,x,n,n,TRPC4 spec 2=n;TRPC4 spec=n;HEK293 MPD ctr 2-1=n;HEK293 MPD ctr-1=n
COc1ccc(/C=N/n2cncn2)cc1Cn1nc(C)c([N+](=O)[O-])c1C,n,n,n,n,n,x,x,x,x,x,x,
